Values after ≈ are worked out from the molar mass of the structure shown.
Key:
[1] = test system: Human immunodeficiency virus 1; assay: Antiviral activity against HIV-1, IIIB, in MT-4 Cells; assay type: functional, organism-based; details: Human immunodeficiency virus 1, MT4
Procedure, shortened: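 HIV-1 strain IIIB-induced cytopathic effect in HTLV-I-transformed MT4 cells. Virus adsorbed to cells at 1 × 10⁶ cells/mL, 37 °C, 1 h. Compounds added postadsorption, final 1 × 10⁵ cells/mL. Inoculum set to kill 90% of cells in 5 days. Mock-infected and compound-only controls run. DMSO ≤0.3%, medium with 10% FBS. Viability read by MTT after 5 days. Mean of repeat determinations.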

[2] = molecular target: Human immunodeficiency virus type 1 protease (Human immunodeficiency virus 1, UniProt Q72874); assay: Binding affinity against HIV-1 protease
Procedure, shortened: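 Recombinant HIV-1 PR expressed in E. coli JM105 and purified to homogeneity. Enzyme incubated at 37 °C in 0.1 M MES, 0.37 M NaCl, 4 mM EDTA, pH 6.25, with 280 µM chromogenic nonapeptide substrate (pNph). Initial rates taken from the absorbance decrease at 298 nm. IC50 fitted, then Ki = (IC50 − Et/2)/(1 + S/Km). Mean of two determinations; DMSO ≤5%.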

MT4 [3] = assay: Antiviral Activity against HIV-1, IIIB, in MT-4 Cells; d indicates no activity at 10 uM; assay type: functional, cell-based, Homo sapiens
Procedure, shortened: (§1)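 MT4 cells infected with HIV-1 IIIB; virus adsorbed at 1 × 10⁶ cells/mL, 37 °C, 1 h, then plated at 1 × 10⁵ cells/mL with compound added postadsorption. Inoculum set to kill 90% of cells in 5 days. Incubated 5 days; viability of infected and mock-infected cells by MTT, read spectrophotometrically. Medium with 10% FBS; DMSO ≤0.3%. Values given as mean ± SD, n in parentheses.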

[4] = Oral Bioavailability was measured as area-under-curve(AUC) value at dose 125 mg/kg; assay type: ADME, organism-based; details: in vivo
Procedure, shortened: (§2)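 Female Balb/c mice, fasted 24 h before and during the study, water ad libitum. Dosed by oral gavage at 125 mg/kg in a liquid formulation. Heparinized whole blood sampled at various times, methanol-extracted, cleaned on sulfobenzyl SPE, then RP-C18 HPLC with UV at 200 nm against an internal standard. Cmax taken as observed; AUC calculated. Detection limit 0.1 µM.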

[5] = Oral Bioavailability was measured as Maximal observed concentration (Cmax) value at dose 125 mg/kg; assay type: ADME, organism-based; design: dose 125 mg/kg, route oral; details: in vivo; procedure, shortened: as §2
[6] = Solubility (phosphate-buffered saline, pH =7.4); assay type: physicochemical; details: read-out: S
Procedure, shortened: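 About 1 mg of lyophilized amorphous inhibitor in 1 mL PBS (pH 7.4), vortexed 1 min and sonicated 30 min at 37 °C. Filtered, then centrifuged at 100 000 rpm for 30 min. Supernatant run on RP-C18 HPLC (10 mM NH4OAc/CH3CN 50/50, UV 210 nm) and quantified by external standard. Minimum detectable 0.1 µg/mL.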

MT4 [7] = assay: Antiviral Activity against HIV-1, IIIB, in MT-4 Cells; d indicates no activity at 3 uM; assay type: functional, cell-based, Homo sapiens; procedure, shortened: as §1
[8] = Oral Bioavailability was measured as area-under-curve(AUC) value at dose 125 mg/kg; b = No compound detectable in blood above the detection limit of 0.1 uM; assay type: ADME, organism-based; details: in vivo; procedure, shortened: as §2
[9] = Oral Bioavailability was measured as Maximal observed concentration (Cmax) value at dose 125 mg/kg; b = No compound detectable in blood above the detection limit of 0.1 uM; assay type: ADME, organism-based; design: dose 125 mg/kg, route oral; details: in vivo; procedure, shortened: as §2

| Structure (SMILES) | IC50 [1] [µM] | Ki [2] [µM] | AUC [4] [µM·h] | Cmax [5] [µM] | solubility [6] [µM] | further results |
| --- | --- | --- | --- | --- | --- | --- |
| COc1ccc(CN[C@@H](C(=O)N[C@H]2c3ccccc3C[C@H]2O)[C@H](O)[C@H](Cc2ccccc2)NC(=O)[C@@H](NC(=O)Nc2cccc(OC)c2OC)C(C)(C)C)cc1 | 0.532 | 0.013 |  |  |  |  |
| COc1ccc(CN[C@@H](C(=O)N[C@@H]2c3ccccc3C[C@H]2O)[C@H](O)[C@H](Cc2ccccc2)NC(=O)OC(C)(C)C)cc1 |  | 0.065 |  |  |  | IC50 (MT4 [3]): No activity |
| CC(C)(C)[C@H](NC(=O)OCc1ccccc1)C(=O)N[C@@H](Cc1ccccc1)[C@@H](O)[C@@H](NCc1ccc(OCCO)cc1)C(=O)N[C@H]1c2ccccc2C[C@H]1O | 0.155 |  | 5.9 | 2.6 | 16.5 (≈ 12.4 µg/mL) |  |
| CCOc1ccc(CN[C@@H](C(=O)N[C@H]2c3ccccc3C[C@H]2O)[C@H](O)[C@H](Cc2ccccc2)NC(=O)[C@@H](NC(=O)OCc2ccccc2)C(C)(C)C)cc1 | 0.256 |  | 23.9 | 4.3 | < 1 |  |
| COc1ccc(CN[C@@H](C(=O)NC2c3ccccc3C[C@H]2O)[C@H](O)[C@H](Cc2ccccc2)NC(=O)[C@@H](NC(=O)CSc2nnn(C)n2)C(C)(C)C)cc1 (stereo partly specified) | 0.18 | 0.012 | 7.4 | 2.8 | 78 (≈ 58.1 µg/mL) |  |
| COc1ccc(CN[C@@H](C(=O)NC2c3ccccc3C[C@H]2O)[C@H](O)[C@H](Cc2ccccc2)NC(=O)[C@@H](NC(=O)CCc2ccc(OC)c(O)c2)C(C)(C)C)cc1 (stereo partly specified) | 0.088 | 0.0077 | 0.2 | 0.25 |  |  |
| CC(C)(C)OC(=O)N[C@@H](Cc1ccccc1)[C@@H](O)[C@@H](NCc1ccc(CNC(=O)CCc2nc3ccccc3[nH]2)cc1)C(=O)NCc1ccccc1 |  |  |  |  |  | IC50 (MT4 [7]): No activity |
| COc1ccc(CN[C@@H](C(=O)NC(C(=O)NCc2nc3ccccc3[nH]2)c2ccccc2)[C@H](O)[C@H](Cc2ccccc2)NC(=O)OC(C)(C)C)cc1 (stereo partly specified) | 0.38 | 0.011 |  |  |  |  |
| COc1ccc(CN[C@@H](C(=O)NC2c3ccccc3C[C@H]2O)[C@H](O)[C@H](Cc2ccccc2)NC(=O)[C@@H](NC(=O)CCc2ccccc2O)C(C)(C)C)cc1 (stereo partly specified) | 0.16 | 0.013 | 11.8 | 1.8 |  |  |
| COc1ccc(CN[C@@H](C(=O)N[C@H]2c3ccccc3CC2O)[C@H](O)[C@H](Cc2ccccc2)NC(=O)[C@@H](NC(=O)OCc2ccccc2)C(C)C)cc1 (stereo partly specified) | 0.344 | 0.0081 | 137 | 12.3 | 2.9 (≈ 2.06 µg/mL) |  |
| CC(=O)NCc1ccc(CN[C@@H](C(=O)N[C@H]2c3ccccc3C[C@H]2O)[C@H](O)[C@H](Cc2ccccc2)NC(=O)[C@@H](NC(=O)OCc2ccccc2)C(C)(C)C)cc1 | 0.099 | 0.0057 |  |  | 25.3 (≈ 19.3 µg/mL) | AUC [8]: No compound detectable; Cmax [9]: No compound detectable |
| COc1ccc(CN[C@@H](C(=O)NC2c3ccccc3C[C@H]2O)[C@H](O)[C@H](Cc2ccccc2)NC(=O)[C@@H](NC(=O)CSc2nncn2C)C(C)(C)C)cc1 (stereo partly specified) | 0.19 | 0.0058 | 1.6 | 0.7 | 260 (≈ 193 µg/mL) |  |
| COc1ccc(CN[C@@H](C(=O)N[C@H]2c3ccccc3C[C@H]2O)[C@H](O)[C@H](Cc2ccccc2)NC(=O)[C@@H](NC(=O)OCc2ccccc2)C(C)(C)C)cc1 | 0.254 | 0.0095 | 82.5 | 16.5 | < 1 |  |
| CC(C)(C)OC(=O)N[C@@H](Cc1ccccc1)[C@@H](O)[C@@H](NCc1ccc(CNC(=O)CCc2nc3ccccc3[nH]2)cc1)C(=O)N[C@H]1c2ccccc2C[C@H]1O | 4.4 | 0.041 |  |  |  |  |
| CC(C)(C)OC(=O)N[C@@H](Cc1ccccc1)[C@@H](O)[C@@H](NCc1ccc(CNC(=O)Nc2ccccc2)cc1)C(=O)N[C@@H]1c2ccccc2C[C@H]1O |  | 0.033 |  |  |  | IC50 (MT4 [3]): No activity |
| COc1ccc(CN[C@@H](C(=O)NC2c3ccccc3C[C@H]2O)[C@H](O)[C@H](Cc2ccccc2)NC(=O)[C@@H](NC(=O)/C=C/c2ccc(OC)cc2O)C(C)(C)C)cc1 (stereo partly specified) | 0.238 | 0.018 |  |  |  |  |
| COc1ccc(CN[C@@H](C(=O)NC2c3ccccc3C[C@H]2O)[C@H](O)[C@H](Cc2ccccc2)NC(=O)[C@@H](NC(=O)CSc2nnc(C)s2)C(C)(C)C)cc1 (stereo partly specified) | 0.178 | 0.008 | 60.3 | 20 | 39 (≈ 29.7 µg/mL) |  |
| CCC(C)C(NC(=O)OCc1ccccc1)C(=O)N[C@@H](Cc1ccccc1)[C@@H](O)[C@@H](NCc1ccc(OC)cc1)C(=O)N[C@@H]1c2ccccc2CC1O (stereo partly specified) | 1.1 | 0.0082 |  |  |  |  |
| COc1ccc(CN[C@@H](C(=O)N[C@@H]2c3ccccc3C[C@H]2O)[C@H](O)[C@H](Cc2ccccc2)NC(=O)[C@@H](NC(=O)OC(C)(C)C)C(C)(C)C)cc1 |  | 0.21 |  |  |  | IC50 (MT4 [7]): No activity |
| CC(C)(C)OC(=O)N[C@@H](Cc1ccccc1)[C@@H](O)[C@@H](NCc1ccc(OCCO)cc1)C(=O)NCc1ccccc1 |  |  |  |  |  | IC50 (MT4 [7]): No activity |
| CC(C)(C)OC(=O)N[C@@H](Cc1ccccc1)[C@@H](O)[C@@H](NCc1ccccc1)C(=O)NCc1ccccc1 |  |  | 0.8 | 0.4 | < 1 | IC50 (MT4 [7]): No activity |
| CC(=O)NCc1ccc(CN[C@@H](C(=O)N[C@H]2c3ccccc3C[C@H]2O)[C@H](O)[C@H](Cc2ccccc2)NC(=O)OC(C)(C)C)cc1 | 2.6 | 0.07 |  |  |  |  |
| COc1ccc(CN[C@@H](C(=O)N[C@@H]2c3ccccc3C[C@H]2O)[C@H](O)[C@H](Cc2ccccc2)NC(=O)C(CC(=O)O)NC(=O)OCc2ccccc2)cc1 (stereo partly specified) |  | 0.022 |  |  |  | IC50 (MT4 [7]): No activity |
| COc1ccc(CN[C@@H](C(=O)N[C@@H]2c3ccccc3C[C@H]2O)[C@H](O)[C@H](Cc2ccccc2)NC(=O)C(CC(N)=O)NC(=O)OCc2ccccc2)cc1 (stereo partly specified) | 1.4 | 0.015 |  |  |  |  |
| CC(C)(C)OC(=O)N[C@@H](Cc1ccccc1)[C@@H](O)[C@@H](NCc1ccc(OCCO)cc1)C(=O)N[C@@H]1c2ccccc2C[C@H]1O | 4 | 0.08 |  |  |  |  |
| CCOc1ccc(CN[C@@H](C(=O)N[C@@H]2c3ccccc3C[C@H]2O)[C@H](O)[C@H](Cc2ccccc2)NC(=O)OC(C)(C)C)cc1 |  | 0.092 |  |  |  | IC50 (MT4 [3]): No activity |
| CC(C)(C)OC(=O)N[C@@H](Cc1ccccc1)[C@@H](O)[C@@H](NCc1ccc(OCCN2CCOCC2)cc1)C(=O)N[C@@H]1c2ccccc2C[C@H]1O |  | 0.13 |  |  |  | IC50 (MT4 [3]): No activity |
| COc1ccc(CN[C@@H](C(=O)N[C@H](C(=O)NCc2nc3ccccc3[nH]2)C(C)C)[C@H](O)[C@H](Cc2ccccc2)NC(=O)[C@@H](NC(=O)OCc2ccccc2)C(C)(C)C)cc1 | 0.025 | 0.0034 | 0.6 | 0.2 | < 1 |  |
| COc1ccc(CN[C@@H](C(=O)NC(C(=O)NCc2nc3ccccc3[nH]2)C(C)C)[C@H](O)[C@H](Cc2ccccc2)NC(=O)OC(C)(C)C)cc1 (stereo partly specified) | 0.51 | 0.0077 | 127 | 9.1 | 9 (≈ 6.06 µg/mL) |  |
| CC(C)(C)OC(=O)N[C@@H](Cc1ccccc1)[C@@H](O)[C@@H](NCc1ccc(CNC(=O)OCc2ccccc2)cc1)C(=O)N[C@H]1c2ccccc2C[C@H]1O |  |  |  |  |  | IC50 (MT4 [3]): No activity |
